pIC50, pKi: −log10 of the molar value.

From ChEMBL document CHEMBL1131335, “Modulation of receptor and receptor subtype affinities using diastereomeric and enantiomeric monosaccharide scaffolds as a means to structural and biological diversity. A new route to ether synthesis” (J Med Chem, 1998) come the findings set out here.

Test [1] has as its target T1, Substance-P receptor (Homo sapiens, UniProt P25103). Kind of test: Binding affinity was measured for Tachykinin receptor 1; Did not bind.
A further test deals with Somatostatin receptor. Kind of test: Binding affinity was measured for SRIF receptor on AtT-20 mouse pituitary cells. It is filed as cell-based. Particulars: pituitary gland cell; call rule not given here.
For test [2], the target named is T1, Substance-P receptor. Nature of the test: Binding affinity was measured for Tachykinin receptor 1.
In test [3] the target is Somatostatin receptor type 4 (Homo sapiens, UniProt P31391). Kind of test: Binding affinity for human receptor subtype hSSTR4. An outline of the steps: (§1)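 Radioligand competition on membranes from CHO-K1 cells expressing hSSTR1–5, in 50 mM Tris-HCl pH 7.8 with 1 mM EGTA, 5 mM MgCl2 and protease inhibitors (leupeptin, pepstatin, bacitracin, aprotinin). Tracer was [125I-Tyr11]SRIF-14 at 0.1 nM final. Compounds ran 0.01–10,000 nM as seven-point full-log titrations, in triplicate, in at least two separate experiments. Incubation was 45 min at room temperature, then filtration onto PEI-pretreated GF/C filters and scintillation counting.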

In test [4] the target is Somatostatin receptor type 3 (Homo sapiens, UniProt P32745). Kind of test: Binding affinity for human receptor subtype hSSTR3. An outline of the steps:
as §1

Test [5] deals with Somatostatin receptor type 2 (Homo sapiens, UniProt P30874). Kind of test: Binding affinity for human receptor subtype hSSTR2. An outline of the steps:
(§2)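 Radioligand competition on membranes from CHO-K1 cells expressing hSSTR1–5, in 50 mM Tris-HCl pH 7.8 with 1 mM EGTA, 5 mM MgCl2 and protease inhibitors (leupeptin, pepstatin, bacitracin, aprotinin). Compounds ran 0.01–10,000 nM as seven-point full-log titrations, in triplicate, in at least two separate experiments. Incubation was 45 min at room temperature, then filtration onto PEI-pretreated GF/C filters and scintillation counting.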

The target in test [6] is T2, Somatostatin receptor type 5 (Homo sapiens, UniProt P35346). Nature of the test: Binding affinity for human receptor subtype hSSTR5. The gist of the method: as §2
Test [7] has as its target Somatostatin receptor type 1 (Homo sapiens, UniProt P30872). Nature of the test: Binding affinity for human receptor subtype hSSTR1. The gist of the method: as §2
Test [8] concerns the target T2, Somatostatin receptor type 5. Kind of test: Binding affinity for human receptor subtype hSSTR5.; Did not bind. The gist of the method:
as §1

T1 sequence (P25103 whole entry): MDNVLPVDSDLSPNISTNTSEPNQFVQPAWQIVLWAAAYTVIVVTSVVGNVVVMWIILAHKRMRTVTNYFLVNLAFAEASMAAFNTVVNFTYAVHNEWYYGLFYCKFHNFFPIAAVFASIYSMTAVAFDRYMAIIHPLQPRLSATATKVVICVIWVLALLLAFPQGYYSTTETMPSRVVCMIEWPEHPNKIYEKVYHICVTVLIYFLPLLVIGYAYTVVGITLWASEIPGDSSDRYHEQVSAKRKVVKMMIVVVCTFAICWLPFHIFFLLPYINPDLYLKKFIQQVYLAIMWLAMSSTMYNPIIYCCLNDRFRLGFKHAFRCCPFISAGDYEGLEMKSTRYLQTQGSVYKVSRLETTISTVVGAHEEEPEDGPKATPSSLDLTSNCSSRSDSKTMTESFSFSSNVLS
T2 sequence (P35346 whole entry): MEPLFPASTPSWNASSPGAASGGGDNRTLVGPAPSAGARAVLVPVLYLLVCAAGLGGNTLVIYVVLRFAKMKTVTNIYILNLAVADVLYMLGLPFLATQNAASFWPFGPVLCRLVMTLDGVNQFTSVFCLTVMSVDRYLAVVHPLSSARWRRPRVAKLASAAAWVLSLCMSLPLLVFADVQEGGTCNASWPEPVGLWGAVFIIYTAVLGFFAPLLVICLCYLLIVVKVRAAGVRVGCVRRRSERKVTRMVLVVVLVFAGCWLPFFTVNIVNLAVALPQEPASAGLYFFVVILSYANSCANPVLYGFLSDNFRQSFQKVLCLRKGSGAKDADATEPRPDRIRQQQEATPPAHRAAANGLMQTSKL
Somatostatin receptor type 3, sequence (P32745 whole entry): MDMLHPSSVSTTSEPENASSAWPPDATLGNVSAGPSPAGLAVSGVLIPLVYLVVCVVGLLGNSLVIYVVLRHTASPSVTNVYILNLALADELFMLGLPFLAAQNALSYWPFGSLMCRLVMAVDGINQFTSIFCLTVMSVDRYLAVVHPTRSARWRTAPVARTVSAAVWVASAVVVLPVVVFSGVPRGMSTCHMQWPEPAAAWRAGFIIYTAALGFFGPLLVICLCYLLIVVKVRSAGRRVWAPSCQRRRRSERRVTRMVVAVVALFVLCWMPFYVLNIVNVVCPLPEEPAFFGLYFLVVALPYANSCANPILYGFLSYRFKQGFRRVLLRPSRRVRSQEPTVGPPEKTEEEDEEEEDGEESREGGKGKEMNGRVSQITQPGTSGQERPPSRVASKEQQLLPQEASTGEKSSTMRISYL
Somatostatin receptor type 4, sequence (P31391 whole entry): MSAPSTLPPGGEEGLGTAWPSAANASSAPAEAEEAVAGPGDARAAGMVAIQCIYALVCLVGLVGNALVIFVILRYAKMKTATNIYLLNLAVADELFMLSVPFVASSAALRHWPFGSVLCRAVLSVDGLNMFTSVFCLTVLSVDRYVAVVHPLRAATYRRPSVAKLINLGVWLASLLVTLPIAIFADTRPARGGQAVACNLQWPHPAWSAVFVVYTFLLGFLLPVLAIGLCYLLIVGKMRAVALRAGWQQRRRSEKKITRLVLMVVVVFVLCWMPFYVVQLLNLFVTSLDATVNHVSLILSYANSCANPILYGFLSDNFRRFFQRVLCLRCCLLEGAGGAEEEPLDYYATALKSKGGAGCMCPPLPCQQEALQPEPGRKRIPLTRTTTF
Somatostatin receptor type 2, sequence (P30874 whole entry): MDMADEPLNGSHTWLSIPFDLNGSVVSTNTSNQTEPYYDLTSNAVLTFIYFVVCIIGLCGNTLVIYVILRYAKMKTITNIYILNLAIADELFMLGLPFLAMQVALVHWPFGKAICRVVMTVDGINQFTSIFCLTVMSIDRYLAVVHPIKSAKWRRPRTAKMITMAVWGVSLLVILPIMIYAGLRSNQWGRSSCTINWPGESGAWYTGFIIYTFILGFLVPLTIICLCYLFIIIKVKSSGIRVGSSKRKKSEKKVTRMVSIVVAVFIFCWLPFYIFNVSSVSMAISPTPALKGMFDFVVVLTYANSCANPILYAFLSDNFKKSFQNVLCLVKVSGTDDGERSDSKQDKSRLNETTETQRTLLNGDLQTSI
Somatostatin receptor type 1, sequence (P30872 whole entry): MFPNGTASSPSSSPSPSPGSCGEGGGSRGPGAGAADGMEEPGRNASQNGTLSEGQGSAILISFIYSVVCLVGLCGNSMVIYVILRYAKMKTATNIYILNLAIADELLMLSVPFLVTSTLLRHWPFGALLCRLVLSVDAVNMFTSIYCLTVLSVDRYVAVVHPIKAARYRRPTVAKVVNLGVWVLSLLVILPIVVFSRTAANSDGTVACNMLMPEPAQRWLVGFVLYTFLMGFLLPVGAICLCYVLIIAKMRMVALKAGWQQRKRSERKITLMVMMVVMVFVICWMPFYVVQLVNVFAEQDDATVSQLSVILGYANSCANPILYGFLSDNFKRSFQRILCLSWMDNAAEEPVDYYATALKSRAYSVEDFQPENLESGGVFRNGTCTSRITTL

Regarding `CC(=O)NCCCCCOC[C@H]1O[C@@H](OCCc2c[nH]c3ccccc23)[C@H](OCc2ccc3ccccc3c2)[C@@H](OCc2ccccc2)[C@@H]1OCc1ccccc1`, on Substance-P receptor [1], the half-inhibitory concentration (IC50) (as a rule, the concentration at which inhibition is half-maximal) was “Not Active”.

Consider `NCCCCCOC[C@H]1O[C@@H](OCCc2c[nH]c3ccccc23)[C@H](OCc2ccccc2)C[C@@H]1OCc1ccccc1`, for which the IC50 at Somatostatin receptor was determined as 8400 nM.

Take `CC(=O)NCCCCCOC[C@H]1O[C@@H](OCCc2c[nH]c3ccccc23)[C@H](OCc2ccc(F)cc2)[C@@H](OCc2ccccc2)[C@@H]1OCc1ccccc1`: on Substance-P receptor [2], the pIC50 (commonly −log10 of the IC50, conventionally taken in molar units) was 6.68.

`OCCCCCNC[C@H]1O[C@@H](OCCc2c[nH]c3ccccc23)[C@H](OCc2ccccc2)[C@@H](OCc2ccccc2)[C@@H]1OCc1ccccc1` gave an IC50 on Somatostatin receptor of 14000 nM.

With `NCCCCCNC[C@H]1O[C@@H](OCCc2c[nH]c3ccccc23)[C@H](OCc2ccccc2)[C@@H](OCc2ccccc2)[C@@H]1OCc1ccccc1`, the pKi (in general, −log10 of the Ki, conventionally taken in molar units) in [3] was 6.30; in test [4], 6.22; in test [5], 6.22; in test [6] it was 5.89; in test [7] it was 5.68. For the same compound, the IC50 on Somatostatin receptor worked out at 13000 nM.

For the compound `Fc1ccc(COC[C@H]2O[C@@H](OCCc3c[nH]c4ccccc34)[C@H](OCc3ccc4ccccc4c3)[C@@H](OCc3ccccc3)[C@@H]2OCc2ccccc2)cc1`, the 50% inhibitory concentration (IC50) entry at Substance-P receptor [1] is listed as “Not Active”.

`Fc1ccc(CO[C@H]2[C@H](OCCc3c[nH]c4ccccc34)O[C@H](COCc3ccc4ccccc4c3)[C@@H](OCc3ccccc3)[C@@H]2OCc2ccccc2)cc1`: the IC50 entry on Substance-P receptor [1] is “Not Active”.

On to `NCCCCCCOC[C@H]1O[C@@H](OCCc2c[nH]c3ccccc23)[C@H](OCc2ccccc2)C[C@@H]1OCc1ccccc1`, for which the IC50 at Somatostatin receptor stood at 7000 nM. In other words, the single-digit micromolar range.

In the case of `NCCCCCOC[C@@H]1O[C@H](OCCc2c[nH]c3ccccc23)[C@H](OCc2c[nH]cn2)[C@H](OCc2ccccc2)[C@H]1OCc1ccccc1`, the Ki entry in test [8] is recorded as “Not Active”.

Consider `Fc1ccc(OC[C@H]2O[C@@H](OCCc3c[nH]c4ccccc34)[C@H](OCc3ccc4ccccc4c3)[C@@H](OCc3ccccc3)[C@@H]2OCc2ccccc2)cc1`, for which, on Substance-P receptor [1], the concentration for half-maximal inhibition (IC50) result is recorded as “Not Active”.

The compound `NCCCCCOC[C@H]1O[C@@H](CCc2c[nH]c3ccccc23)[C@H](OCc2ccccc2)[C@@H](OCc2ccccc2)[C@@H]1OCc1ccccc1` registered an IC50 on Somatostatin receptor of 22000 nM.

On Somatostatin receptor, `NCCCCCOC[C@H]1O[C@@H](OCCc2c[nH]c3ccccc23)[C@H](OCc2c[nH]cn2)C[C@@H]1OCc1ccccc1` returned a 50% inhibitory concentration (IC50) of 4100 nM.

Compound `CO[C@@H]1O[C@H](COCCCCCN)[C@@H](OCc2ccccc2)[C@H](OCc2c[nH]cn2)[C@H]1OCc1ccccc1` had a 50% inhibitory concentration (IC50) on Somatostatin receptor of 5600 nM. The IC50 values of the last two compounds are within 1.5-fold of each other.

For `CO[C@@H]1O[C@H](COCCCCCN)[C@@H](OCc2ccccc2)[C@H](OCc2ccccc2)[C@H]1OCc1ccccc1`, the IC50 on Somatostatin receptor was determined as 5900 nM. The IC50 values of the last two compounds are within 1.5-fold of each other.

As to `OCCCCCCNC[C@H]1O[C@@H](OCCc2c[nH]c3ccccc23)[C@H](OCc2ccccc2)C[C@@H]1OCc1ccccc1`, the IC50 at Somatostatin receptor turned out to be 5100 nM.

`C[C@@H](O)[C@@H]1NC(=O)[C@H](Cc2ccc(F)cc2)NC(=O)[C@@H](Cc2c[nH]c3ccccc23)NC(=O)[C@H](Cc2ccc3ccccc3c2)NC(=O)[C@@H]2CCCN2C(=O)[C@H](Cc2ccccc2)NC1=O` gave a negative logarithm of the IC50 (pIC50) at Substance-P receptor [2] of 7.19.
